Assay results published in ChEMBL document CHEMBL2177043, “HIV-1 X4 activities of polycationic "viologen" based dendrimers by interaction with the chemokine receptor CXCR4: study of structure-activity relationship” (J Med Chem, 2012).
Activity calls are given as the source filed them. No cut-off for these calls is given here.

How the values were obtained:
[1] = molecular target: T1, C-X-C chemokine receptor type 4 (Homo sapiens, UniProt P61073); assay: Inhibition of CXCL-12'AF647 binding to CXCR4 in human SUPT1 cells incubated for 15 mins by FACS; type: cell-based
T1 sequence (P61073 whole entry): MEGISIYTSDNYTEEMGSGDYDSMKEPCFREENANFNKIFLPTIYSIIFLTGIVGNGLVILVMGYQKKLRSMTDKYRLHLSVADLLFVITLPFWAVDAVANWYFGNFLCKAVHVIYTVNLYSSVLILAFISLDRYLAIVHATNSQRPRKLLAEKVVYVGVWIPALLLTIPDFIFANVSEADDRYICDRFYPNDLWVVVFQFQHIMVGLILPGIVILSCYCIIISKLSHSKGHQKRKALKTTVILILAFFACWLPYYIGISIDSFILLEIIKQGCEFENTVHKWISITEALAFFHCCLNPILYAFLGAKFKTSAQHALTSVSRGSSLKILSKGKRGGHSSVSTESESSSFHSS
Method in brief: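 SupT1 cells (high CXCR4) washed, then incubated 15 min at room temperature with compounds at varied concentrations in HBSS containing 20 mM HEPES and 0.2% BSA, pH 7.4. CXCL12-AF647 added at 25 ng/mL final for 30 min at room temperature. Cells washed, fixed in 1% paraformaldehyde, and read by flow cytometry on FL4.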

[2] = molecular target: T2, C-C chemokine receptor type 5 (Homo sapiens, UniProt P51681); assay: Antagonist activity against CCR5 expressed in U87.CD4.CCR5 cells assessed as inhibition of CCL3L1-induced calcium signaling incubated for 10 mins by FLIPR
T2 sequence (P51681 whole entry, looked up): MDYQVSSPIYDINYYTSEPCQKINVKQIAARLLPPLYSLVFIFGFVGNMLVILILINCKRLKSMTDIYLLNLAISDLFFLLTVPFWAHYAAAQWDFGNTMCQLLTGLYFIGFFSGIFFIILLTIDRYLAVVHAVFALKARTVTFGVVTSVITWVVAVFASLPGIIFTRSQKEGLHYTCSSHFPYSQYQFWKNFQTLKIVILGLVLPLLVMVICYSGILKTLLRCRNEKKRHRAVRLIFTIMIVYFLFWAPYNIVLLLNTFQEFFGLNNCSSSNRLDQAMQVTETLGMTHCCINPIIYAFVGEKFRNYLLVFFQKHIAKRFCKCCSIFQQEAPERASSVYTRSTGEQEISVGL

[3] = Cytotoxicity against human MT4 cells by MTT assay; type: cell-based
[4] = molecular target: T1, C-X-C chemokine receptor type 4; assay: Inhibition of anti-CXCR4 mAbs clone 1D9 binding to CXCR4 in human SUPT1 cells incubated for 30 mins by FACS
[5] = tested on: Human immunodeficiency virus 1; assay: Antiviral activity against X4 HIV1 NL4.3 infected in human MT4 cells assessed as inhibition of viral replication pre-incubated for 30 mins […]; type: functional, organism-based; settings: Human immunodeficiency virus 1, NL4.3, MT4
[6] = molecular target: T2, C-C chemokine receptor type 5; assay: Antagonist activity against CCR5 expressed in U87.CD4.CCR5 cells assessed as inhibition of CCL3L1-induced calcium signaling incubated for 10 mins by FLIPR; type: functional, cell-based
Method in brief: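 U87.CD4.CCR5 cells seeded at 2 × 10⁴/well on 0.2% gelatin the day before, loaded with 4 μM Fluo-3 AM for 45 min at 37 °C, washed, then preincubated with compounds at varied concentrations in assay buffer for 10 min at 37 °C. Stimulated with 10 ng/mL LD78β (CCL3L1); Ca²⁺ flux recorded by FLIPR.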

[7] = Cytotoxicity against human PBMC cells by MTT assay; type: cell-based
[8] = molecular target: T1, C-X-C chemokine receptor type 4; assay: Inhibition of anti-CXCR4 mAbs clone 173 binding to CXCR4 in human SUPT1 cells incubated for 30 mins by FACS
[9] = molecular target: T1, C-X-C chemokine receptor type 4; assay: Inhibition of anti-CXCR4 mAbs clone 12G5 binding to CXCR4 in human SUPT1 cells incubated for 30 mins by FACS
[10] = tested on: Human immunodeficiency virus 1; assay: Antiviral activity against X4 HIV1 NL4.3 infected in human PBMC assessed as inhibition of viral replication pre-incubated for 30 mins measured 5 days post infection by MTT assay; type: functional, organism-based; settings: Human immunodeficiency virus 1, NL4.3
Method in brief: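 Human PBMC infected with HIV-1 NL4.3. IC₅₀ is the concentration inhibiting viral replication by 50%, averaged over two independent experiments. Cytotoxicity (CC₅₀, 50% loss of PBMC viability) evaluated in the same assay.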

[11] = molecular target: T1, C-X-C chemokine receptor type 4; assay: Antagonist activity against CXCR4 expressed in U87.CD.CXCR4 cells assessed as inhibition of CXCL12-induced calcium signaling incubated for 10 mins by FLIPR; type: functional, cell-based
Method in brief: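 U87.CD4.CXCR4 cells seeded at 2 × 10⁴/well on 0.2% gelatin the day before, loaded with 4 μM Fluo-3 AM for 45 min at 37 °C, washed, then preincubated with compounds at varied concentrations in assay buffer for 10 min at 37 °C. Challenged with 25 ng/mL CXCL12; Ca²⁺ flux followed over time by FLIPR.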

[12] = molecular target: T1, C-X-C chemokine receptor type 4; assay: Agonist activity against CXCR4 expressed in U87.CD.CXCR4 cells assessed as stimulation of calcium signaling incubated for 10 mins by FLIPR; type: functional, cell-based
Method in brief: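 U87.CD4 cells stably carrying CXCR4 or CCR5, trypsinized and seeded at 2 × 10⁴ cells/well on 0.2% gelatin the day before. Loaded with Fluo-3 AM (4 μM, 45 min, 37 °C), washed, then exposed to test agents alone at varied concentrations in assay buffer for 10 min at 37 °C. Cytosolic Ca²⁺ rise monitored over time by FLIPR to detect any agonist-triggered signal.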

[13] = molecular target: T2, C-C chemokine receptor type 5; assay: Agonist activity against CCR5 expressed in U87.CD4.CCR5 cells assessed as stimulation of calcium signaling incubated for 10 mins by FLIPR

Which results are given for `Cc1cn(CCC[n+]2ccc(-c3cc[n+](Cc4cc(C[n+]5ccc(-c6cc[n+](CCCn7cc(C)c(=O)[nH]c7=O)cc6)cc5)cc(C[n+]5ccc(-c6cc[n+](Cc7cc(C[n+]8ccc(-c9cc[n+](Cc%10cc(C[n+]%11ccc(-c%12cc[n+](CCCn%13cc(C)c(=O)[nH]c%13=O)cc%12)cc%11)cc(C[n+]%11ccc(-c%12cc[n+](CCCn%13cc(C)c(=O)[nH]c%13=O)cc%12)cc%11)c%10)cc9)cc8)cc(C[n+]8ccc(-c9cc[n+](Cc%10cc(C[n+]%11ccc(-c%12cc[n+](Cc%13cc(C[n+]%14ccc(-c%15cc[n+](Cc%16cc(C[n+]%17ccc(-c%18cc[n+](CCCn%19cc(C)c(=O)[nH]c%19=O)cc%18)cc%17)cc(C[n+]%17ccc(-c%18cc[n+](CCCn%19cc(C)c(=O)[nH]c%19=O)cc%18)cc%17)c%16)cc%15)cc%14)cc(C[n+]%14ccc(-c%15cc[n+](Cc%16cc(C[n+]%17ccc(-c%18cc[n+](CCCn%19cc(C)c(=O)[nH]c%19=O)cc%18)cc%17)cc(C[n+]%17ccc(-c%18cc[n+](CCCn%19cc(C)c(=O)[nH]c%19=O)cc%18)cc%17)c%16)cc%15)cc%14)c%13)cc%12)cc%11)cc(C[n+]%11ccc(-c%12cc[n+](Cc%13cc(C[n+]%14ccc(-c%15cc[n+](Cc%16cc(C[n+]%17ccc(-c%18cc[n+](CCCn%19cc(C)c(=O)[nH]c%19=O)cc%18)cc%17)cc(C[n+]%17ccc(-c%18cc[n+](CCCn%19cc(C)c(=O)[nH]c%19=O)cc%18)cc%17)c%16)cc%15)cc%14)cc(C[n+]%14ccc(-c%15cc[n+](Cc%16cc(C[n+]%17ccc(-c%18cc[n+](CCCn%19cc(C)c(=O)[nH]c%19=O)cc%18)cc%17)cc(C[n+]%17ccc(-c%18cc[n+](CCCn%19cc(C)c(=O)[nH]c%19=O)cc%18)cc%17)c%16)cc%15)cc%14)c%13)cc%12)cc%11)c%10)cc9)cc8)c7)cc6)cc5)c4)cc3)cc2)c(=O)[nH]c1=O.F[P-](F)(F)(F)(F)F.F[P-](F)(F)(F)(F)F.F[P-](F)(F)(F)(F)F.F[P-](F)(F)(F)(F)F.F[P-](F)(F)(F)(F)F.F[P-](F)(F)(F)(F)F.F[P-](F)(F)(F)(F)F.F[P-](F)(F)(F)(F)F.F[P-](F)(F)(F)(F)F.F[P-](F)(F)(F)(F)F.F[P-](F)(F)(F)(F)F.F[P-](F)(F)(F)(F)F.F[P-](F)(F)(F)(F)F.F[P-](F)(F)(F)(F)F.F[P-](F)(F)(F)(F)F.F[P-](F)(F)(F)(F)F.F[P-](F)(F)(F)(F)F.F[P-](F)(F)(F)(F)F.F[P-](F)(F)(F)(F)F.F[P-](F)(F)(F)(F)F.F[P-](F)(F)(F)(F)F.F[P-](F)(F)(F)(F)F.F[P-](F)(F)(F)(F)F.F[P-](F)(F)(F)(F)F.F[P-](F)(F)(F)(F)F.F[P-](F)(F)(F)(F)F.F[P-](F)(F)(F)(F)F.F[P-](F)(F)(F)(F)F.F[P-](F)(F)(F)(F)F.F[P-](F)(F)(F)(F)F.F[P-](F)(F)(F)(F)F.F[P-](F)(F)(F)(F)F.F[P-](F)(F)(F)(F)F.F[P-](F)(F)(F)(F)F.F[P-](F)(F)(F)(F)F.F[P-](F)(F)(F)(F)F.F[P-](F)(F)(F)(F)F.F[P-](F)(F)(F)(F)F.F[P-](F)(F)(F)(F)F.F[P-](F)(F)(F)(F)F.F[P-](F)(F)(F)(F)F.F[P-](F)(F)(F)(F)F`?
IC50 [1]: 124 nM; inhibition [2]: Dose-dependent effect; CC50 [3]: 9 µg/mL; IC50 [4]: 233 nM; inhibition [4]: Dose-dependent effect; IC50 [5]: 1.5 µg/mL; IC50 [6]: 1750 nM; CC50 [7]: 20 µg/mL; IC50 [8]: 191 nM; inhibition [8]: Dose-dependent effect; IC50 [9]: 178 nM; inhibition [9]: Dose-dependent effect; IC50 [10]: 2.32 µg/mL; IC50 [11]: 38.3 nM; inhibition [11]: Dose-dependent effect; Activity [12]: inactive; Activity [13]: inactive
